{
  "source": "ChEMBL document CHEMBL1275329",
  "about": "“Fruitful adrenergic α(2C)-agonism/α(2A)-antagonism combination to prevent and contrast morphine tolerance and dependence” (J Med Chem, 2010)",
  "note": "Active and inactive are the calls of the source. No cut-off for these calls is given here.",
  "data": [
    {"biological_target": "T1, Alpha-2A adrenergic receptor (Homo sapiens, UniProt P08913)", "T1 sequence (P08913 whole entry)": "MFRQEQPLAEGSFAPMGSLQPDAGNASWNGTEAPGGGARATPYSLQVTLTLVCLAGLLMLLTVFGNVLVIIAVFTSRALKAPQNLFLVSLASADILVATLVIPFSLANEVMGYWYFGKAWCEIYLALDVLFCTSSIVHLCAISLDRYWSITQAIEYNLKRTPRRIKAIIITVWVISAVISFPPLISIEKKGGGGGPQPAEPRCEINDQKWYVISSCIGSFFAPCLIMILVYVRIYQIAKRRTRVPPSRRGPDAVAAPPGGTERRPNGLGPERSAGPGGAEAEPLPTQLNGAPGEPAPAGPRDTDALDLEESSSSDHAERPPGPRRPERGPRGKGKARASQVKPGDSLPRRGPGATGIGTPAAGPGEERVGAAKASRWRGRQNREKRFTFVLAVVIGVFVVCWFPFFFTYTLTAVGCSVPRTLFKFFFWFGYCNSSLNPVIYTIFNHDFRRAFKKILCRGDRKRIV", "experiment": "Displacement of [3H]RX821002 from human alpha2A adrenoceptor expressed in CHO cells", "type": "cell-based", "settings": "not given", "summary_of_the_method": "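Crude membranes from CHO cells expressing human α2A-AR were incubated in Tris-Mg buffer (50 mM Tris-HCl, 0.5 mM MgCl₂, pH 7.5). Ki came from one- or two-site nonlinear regression and is given as pKi.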", "units": {"Ki": "nM"}, "values": [
      {"smiles": "C[C@H](Oc1ccccc1C1CC1)C1=NCCN1", "Ki": 20.9},
      {"smiles": "C[C@@H](Oc1ccccc1C1CC1)C1=NCCN1", "Ki": 44.7},
      {"smiles": "C[C@H](Oc1ccccc1-c1ccsc1)C1=NCCN1", "Ki": 44.7},
      {"smiles": "C[C@H](Oc1ccccc1-c1cccc(O)c1)C1=NCCN1", "Ki": 97.7}
    ]},
    {"biological_target": "T1, Alpha-2A adrenergic receptor", "experiment": "Agonist activity at human alpha2A adrenoceptor expressed in CHO cells assessed as induction of extracellular acidification by microphysiometry", "type": "functional, cell-based", "settings": "not given", "summary_of_the_method": "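CHO cells stably expressing human α2A-AR were seeded at 3 × 10⁵ cells/cup and held 24 h at 37 °C under 5% CO₂. They were then perfused at 100 μL/min with bicarbonate-free DMEM containing glutamine and NaCl. Agonist exposure lasted 4 min, with 30 min washes between exposures.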", "units": {"EC50": "nM"}, "values": [
      {"smiles": "C[C@H](Oc1ccccc1-c1ccsc1)C1=NCCN1", "EC50": 63.1}
    ]},
    {"biological_target": "T2, Alpha-2A adrenergic receptor (Homo sapiens) (UniProt P08913)", "T2 sequence (whole entry)": "T1 sequence (P08913 whole entry)", "experiment": "Antagonist activity at human alpha2A adrenoceptor expressed in CHO cells assessed as effect on agonist-induced extracellular acidification by microphysiometry", "type": "functional, cell-based", "settings": "not given", "summary_of_the_method": "(§1)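 CHO cells stably expressing one human α2-AR subtype were run on the Cytosensor microphysiometer with bicarbonate-free DMEM perfusion. […] Kb = M/(concentration ratio − 1), where the ratio is EC50 with antagonist over EC50 without. Reported as pKb, mean ± SEM of 3–6 experiments.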", "values": [
      {"smiles": "C[C@H](Oc1ccccc1C1CC1)C1=NCCN1", "pKb": 7.7},
      {"smiles": "C[C@@H](Oc1ccccc1C1CC1)C1=NCCN1", "pKb": 6.9},
      {"smiles": "C[C@H](Oc1ccccc1-c1cccc(O)c1)C1=NCCN1", "pKb": 6}
    ]},
    {"biological_target": "T3, Alpha-2B adrenergic receptor (Homo sapiens, UniProt P18089)", "T3 sequence (P18089 whole entry)": "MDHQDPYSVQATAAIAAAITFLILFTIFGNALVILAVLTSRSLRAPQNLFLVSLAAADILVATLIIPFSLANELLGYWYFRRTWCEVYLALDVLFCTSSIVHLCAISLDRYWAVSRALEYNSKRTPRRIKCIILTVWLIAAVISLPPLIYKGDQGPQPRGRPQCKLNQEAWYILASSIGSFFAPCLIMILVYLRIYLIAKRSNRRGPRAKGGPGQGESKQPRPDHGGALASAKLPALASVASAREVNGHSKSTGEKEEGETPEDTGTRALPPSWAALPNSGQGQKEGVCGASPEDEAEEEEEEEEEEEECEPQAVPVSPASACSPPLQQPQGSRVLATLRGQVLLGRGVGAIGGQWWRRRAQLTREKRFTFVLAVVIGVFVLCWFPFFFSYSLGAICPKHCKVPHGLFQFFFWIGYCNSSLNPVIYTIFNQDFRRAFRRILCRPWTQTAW", "experiment": "Displacement of [3H]RX821002 from human alpha2B adrenoceptor expressed in CHO cells", "type": "cell-based", "settings": "not given", "summary_of_the_method": "(§2)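 Buffer was Tris-Mg (50 mM Tris-HCl, 0.5 mM MgCl2, pH 7.5), competitor 10^-9 to 10^-4 M, 30 min at room temperature. Bound ligand was filtered and counted. Ki by nonlinear one- or two-site fit, reported as pKi.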", "units": {"Ki": "nM"}, "values": [
      {"smiles": "C[C@H](Oc1ccccc1C1CC1)C1=NCCN1", "Ki": 263},
      {"smiles": "C[C@@H](Oc1ccccc1C1CC1)C1=NCCN1", "Ki": 562},
      {"smiles": "C[C@H](Oc1ccccc1-c1ccsc1)C1=NCCN1", "Ki": 447},
      {"smiles": "C[C@H](Oc1ccccc1-c1cccc(O)c1)C1=NCCN1", "Ki": 1000}
    ]},
    {"biological_target": "T3, Alpha-2B adrenergic receptor", "experiment": "Agonist activity at human alpha2B adrenoceptor expressed in CHO cells assessed as induction of extracellular acidification by microphysiometry", "settings": "not given", "units": {"EC50": "nM"}, "values": [
      {"smiles": "C[C@H](Oc1ccccc1C1CC1)C1=NCCN1", "EC50": 3160},
      {"smiles": "C[C@H](Oc1ccccc1-c1ccsc1)C1=NCCN1", "EC50": 1000}
    ]},
    {"biological_target": "T4, Alpha-2B adrenergic receptor (Homo sapiens) (UniProt P18089)", "T4 sequence (whole entry)": "T3 sequence (P18089 whole entry)", "experiment": "Antagonist activity at human alpha2B adrenoceptor expressed in CHO cells assessed as effect on agonist-induced extracellular acidification by microphysiometry", "type": "functional, cell-based", "settings": "not given", "summary_of_the_method": "as §1", "values": [
      {"smiles": "C[C@H](Oc1ccccc1-c1cccc(O)c1)C1=NCCN1", "pKb": 5.5}
    ]},
    {"biological_target": "T5, Alpha-2C adrenergic receptor (Homo sapiens, UniProt P18825)", "T5 sequence (P18825 whole entry)": "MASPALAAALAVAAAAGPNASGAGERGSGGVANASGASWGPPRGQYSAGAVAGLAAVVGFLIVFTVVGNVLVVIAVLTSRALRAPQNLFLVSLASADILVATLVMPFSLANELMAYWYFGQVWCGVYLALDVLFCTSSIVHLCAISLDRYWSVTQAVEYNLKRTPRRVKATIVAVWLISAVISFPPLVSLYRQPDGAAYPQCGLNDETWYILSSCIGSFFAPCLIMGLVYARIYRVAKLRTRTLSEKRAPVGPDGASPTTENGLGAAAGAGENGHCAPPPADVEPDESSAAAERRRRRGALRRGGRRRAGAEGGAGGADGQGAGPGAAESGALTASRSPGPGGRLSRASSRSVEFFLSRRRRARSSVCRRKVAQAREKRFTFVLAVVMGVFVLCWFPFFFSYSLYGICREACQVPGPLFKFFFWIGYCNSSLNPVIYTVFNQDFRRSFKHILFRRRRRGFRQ", "experiment": "Displacement of [3H]RX821002 from human Alpha-2C adrenoceptor expressed in CHO cells", "type": "cell-based", "settings": "not given", "summary_of_the_method": "as §2", "units": {"Ki": "nM"}, "values": [
      {"smiles": "C[C@H](Oc1ccccc1C1CC1)C1=NCCN1", "Ki": 63.1},
      {"smiles": "C[C@@H](Oc1ccccc1C1CC1)C1=NCCN1", "Ki": 126},
      {"smiles": "C[C@H](Oc1ccccc1-c1ccsc1)C1=NCCN1", "Ki": 126},
      {"smiles": "C[C@H](Oc1ccccc1-c1cccc(O)c1)C1=NCCN1", "Ki": 112}
    ]},
    {"biological_target": "T5, Alpha-2C adrenergic receptor", "experiment": "Agonist activity at human Alpha-2C adrenoceptor expressed in CHO cells assessed as induction of extracellular acidification by microphysiometry", "type": "functional, cell-based", "settings": "not given", "summary_of_the_method": "(§3)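 Cytosensor microphysiometry on CHO cells stably expressing one human α2-AR subtype, seeded at 3 × 10⁵ cells/cup and grown 24 h at 37 °C. Cells were perfused with bicarbonate-free DMEM and exposed to agonist for 4 min, with 30 min washes between exposures. The read-out is the change in acidification rate: peak after agonist minus the mean of three prior readings. Mean ± SEM, 3–6 experiments.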", "units": {"EC50": "nM"}, "values": [
      {"smiles": "C[C@H](Oc1ccccc1C1CC1)C1=NCCN1", "EC50": 35.5},
      {"smiles": "C[C@@H](Oc1ccccc1C1CC1)C1=NCCN1", "EC50": 126},
      {"smiles": "C[C@H](Oc1ccccc1-c1ccsc1)C1=NCCN1", "EC50": 6.31},
      {"smiles": "C[C@H](Oc1ccccc1-c1cccc(O)c1)C1=NCCN1", "EC50": 2510}
    ]},
    {"biological_target": "T6, Alpha-2C adrenergic receptor (Homo sapiens) (UniProt P18825)", "T6 sequence (whole entry)": "T5 sequence (P18825 whole entry)", "experiment": "Agonist activity at human Alpha-2C adrenoceptor expressed in CHO cells assessed as induction of extracellular acidification by microphysiometry relative to (-)noradrenaline", "type": "functional, cell-based", "settings": "not given", "summary_of_the_method": "as §3, with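 “readings. […]” for “readings.”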", "values": [
      {"smiles": "C[C@H](Oc1ccccc1C1CC1)C1=NCCN1", "Intrinsic activity": 0.9},
      {"smiles": "C[C@@H](Oc1ccccc1C1CC1)C1=NCCN1", "Intrinsic activity": 0.5},
      {"smiles": "C[C@H](Oc1ccccc1-c1ccsc1)C1=NCCN1", "Intrinsic activity": 0.9},
      {"smiles": "C[C@H](Oc1ccccc1-c1cccc(O)c1)C1=NCCN1", "Intrinsic activity": 0.65}
    ]},
    {"system": "Mus musculus", "experiment": "Enhancement of morphine-induced analgesic effect in CD1 mouse at 0.05 mg/kg, ip administered 15 mins before morphine dosing measured 30 to 240 mins post morphine challenge by radiant heat tail flick test", "type": "functional, organism-based", "parameters": "dose 0.05 mg/kg", "settings": "not given", "summary_of_the_method": "(§4)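 Male CD-1 mice (25–35 g) received test agent 0.05 mg/kg ip or vehicle 15 min before morphine 5 mg/kg sc. Radiant-heat tail-flick to the lower third of the tail; baseline latency (2–3 s) is the mean of two trials. Latencies were read at 30, 60, 90, 120 and 240 min and expressed as %MPE. 7–8 mice per group, mean ± SEM.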", "values": [
      {"smiles": "C[C@H](Oc1ccccc1C1CC1)C1=NCCN1", "Activity": "Active"},
      {"smiles": "C[C@@H](Oc1ccccc1C1CC1)C1=NCCN1", "Activity": "Active"}
    ]},
    {"system": "Mus musculus", "experiment": "Analgesic effect in CD1 mouse at 0.05 mg/kg, ip by radiant heat tail flick test", "type": "functional, organism-based", "parameters": "dose 0.05 mg/kg", "settings": "not given", "summary_of_the_method": "as §4", "values": [
      {"smiles": "C[C@H](Oc1ccccc1C1CC1)C1=NCCN1", "Activity": "inactive"},
      {"smiles": "C[C@@H](Oc1ccccc1C1CC1)C1=NCCN1", "Activity": "inactive"}
    ]},
    {"biological_target": "T4, Alpha-2B adrenergic receptor (Homo sapiens)", "settings": "CHO", "values": [
      {"smiles": "C[C@@H](Oc1ccccc1C1CC1)C1=NCCN1", "pEC50": "inactive"}
    ]}
  ]
}
